# Pf Dd2 growth: P. falciparum Dd2 growth inhibition; AID 1159554; 94,000 compounds, 2.3% hits; activity change, % at 10 µM; SYBR Green, 72 h; active compounds read low; in the data active means activity change below about -80%; inconclusive means no clear call, values can overlap the other calls
# T cruzi growth-1: inhibitors of T. cruzi proliferation | T. cruzi beta-gal in NIH3T3, GalScreen luminescence, 90 h | inhibition, % at 8.34 µM | 77,000 compounds, 5.9% hits | AID 624255;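 active means mean inhibition above about 93%, with at least 55% of replicates each passing it, limit read from the data, passing the limit was not always enough; inconclusive means only one of those two conditions holds; inactive means neither condition holds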
# GASC1 inh: inhibitors of human demethylase GASC-1 KDM4C | 96,000 compounds, 0.15% hits | GST-KDM4C 2-372, H3K9me3 peptide, LANCE TR-FRET | Q9H3R0 | inhibition, % at 12.5 µM | AID 720574;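 active means mean replicate inhibition above about 25%, with at least 55% of replicates also reaching it, limit read from the data, passing the limit was not always enough; inconclusive means only one of those two conditions met; inactive means neither condition met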
#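 reagent = H3K9me3 peptide substrate, Fe(II), 2-oxoglutarate | system = GST-tagged GASC-1 (JMJD2C) catalytic fragment, aa 2-372 | amount = enzyme final amount 10 nM | read-out = Fall in 671/618 emission ratio as inhibition | medium = HEPES buffer, pH 7.5, plus ascorbate | schedule = 30 min reaction, 60 min detection, RT | measured by = LANCE TR-FRET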
# IDH1 R132H inh: inhibitors of human IDH1 R132H; O75874; IDH1 R132H reductase, diaphorase/resazurin fluorescence, 60 min; inhibition, % at 10 µM; 70,000 compounds, 0.18% hits; in the data active means inhibition above about 34%; inconclusive means no clear call, values can overlap the other calls; inactive means below about 11%;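 further: 0% = DMSO and 100% = no enzyme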
# Target sequence (O75874 whole entry R132H): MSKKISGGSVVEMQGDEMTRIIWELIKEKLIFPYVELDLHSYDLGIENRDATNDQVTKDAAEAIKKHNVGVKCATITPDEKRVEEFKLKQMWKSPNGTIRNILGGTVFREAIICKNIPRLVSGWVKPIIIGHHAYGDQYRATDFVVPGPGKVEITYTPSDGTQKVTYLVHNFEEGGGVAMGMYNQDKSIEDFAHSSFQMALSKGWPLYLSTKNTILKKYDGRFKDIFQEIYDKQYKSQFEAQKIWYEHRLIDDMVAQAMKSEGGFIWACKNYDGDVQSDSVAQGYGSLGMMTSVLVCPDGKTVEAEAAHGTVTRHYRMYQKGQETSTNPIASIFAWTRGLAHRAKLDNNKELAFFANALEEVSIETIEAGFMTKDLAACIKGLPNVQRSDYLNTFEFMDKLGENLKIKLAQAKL
# T cruzi growth-2: blocks T. cruzi growth in NIH3T3 host cells; shares compounds with T cruzi growth-1; T. cruzi beta-gal in NIH3T3, GalScreen luminescence, 90 h; inhibition, % at 8.35 µM; 5,600 compounds, 72% hits; AID 651739;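 active means mean replicate inhibition above about 95% and at least 55% of replicates individually reaching it, limit read from the data; inconclusive means only one of the two criteria is met; inactive means neither criterion is met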
# T cruzi growth-3: inhibitors of T. cruzi proliferation; shares compounds with T cruzi growth-1; T. cruzi beta-gal in NIH3T3, GalScreen luminescence, 90 h; inhibition, % at 2.09 µM; 5,600 compounds, 21% hits; AID 651740;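 active means mean inhibition above about 95%, with at least 55% of replicates also reaching it, limit read from the data; inconclusive means meets just one of the two conditions; inactive means meets neither condition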;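 further: plate controls were neutral control median for no effect and positive control median for full effect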
# NIH3T3 tox: cytotoxicity in mouse NIH/3T3 fibroblasts; shares compounds with T cruzi growth-1; NIH/3T3 viability, CellTiter-Glo ATP luminescence, 90 h; 5,600 compounds, 14% hits; cytotoxicity (signal decrease), % at 8.35 µM;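 active means mean signal decrease across replicates above about 35% based on untreated-well scatter, with enough replicates individually passing, limit read from the data; inconclusive means no rule stated though some were filed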;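 further: 0% = median of neutral control wells and 100% = median of positive control wells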
# 3T3 cytotox 2: cytotoxicity in mouse NIH/3T3 fibroblasts. 5,600 compounds, 56% hits. shares compounds with T cruzi growth-1. inhibition, % at 24.9 µM. NIH/3T3 viability, CellTiter-Glo ATP luminescence, 90 h;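 active means mean loss of cell viability signal at or above a set limit, and enough replicates individually reaching it; inconclusive means meets only the mean limit or only the replicate share; inactive means meets neither condition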;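 further: 0% = median of neutral control wells and 100% = median of positive control wells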
# An asterisk follows results filed as active; ? = inconclusive; . = no result given; + = active, no number; ! = not confirmed by another sample. Compounds with a hit are over-represented: about 5.8% of the library has one in this group of screens.
SMILES,Pf Dd2 growth,T cruzi growth-1,GASC1 inh,IDH1 R132H inh,T cruzi growth-2,T cruzi growth-3,NIH3T3 tox,3T3 cytotox 2
C=C1CCC2[C@](C)(CCC[C@]2(C)C(=O)O)[C@H]1CC/C(C)=C/C(=O)O (stereo partly specified),.,.,.,0,.,.,.,.
C[C@H]1CCCCO[C@H](CN(C)Cc2ccc(C(F)(F)F)cc2)[C@@H](C)CN([C@@H](C)CO)C(=O)c2cc(NC(=O)c3ccncc3)ccc2O1,-61,98*,0,.,103*,31,3,106*
O=C(CC1NC2CCCCC2NC1=O)Nc1ccccc1 (stereo unspecified),.,.,.,5,.,.,.,.
COc1ccccc1C#Cc1cnc2c(c1)C(=O)N([C@@H](C)CO)C[C@@H](C)[C@@H](CN(C)C)O2,-18,-2,-1,0,.,.,.,.
C[C@H](CO)N1C[C@H](C)[C@H](CN(C)S(=O)(=O)c2cccc(F)c2)Oc2ncc(C#Cc3ccccc3)cc2C1=O,-72,39,-1,-1,.,.,.,.
Cc1ccc(-c2nnc3c4ccccc4c(C)nn23)cc1S(=O)(=O)NCC1CCCO1 (stereo unspecified),.,.,.,0,.,.,.,.
C[C@H](CO)N1C[C@H](C)[C@H](CN(C)S(=O)(=O)c2ccccc2)OCCCC[C@H](C)Oc2ccc(NC(=O)Nc3ccc(C(F)(F)F)cc3)cc2C1=O,-57,104*,0,0,105*,109*,1,23
CN(C)CC(=O)N1[C@H](C(=O)NC2CCCC2)[C@@H](CO)[C@@H]2Cn3c(ccc(-c4ccc(F)cc4)c3=O)[C@@H]21,0,105*,-2,.,88,1,7,14
O=C(CSc1nnnn1-c1ccccc1)Nc1ccc(-c2ccc([N+](=O)[O-])cc2)cc1,.,.,.,0,.,.,.,.
N#Cc1ccccc1NC(=O)CS(=O)(=O)Cc1ccccc1,.,.,.,0,.,.,.,.
C[C@@H]1CN([C@@H](C)CO)S(=O)(=O)c2ccc(C#Cc3ccccc3)cc2O[C@@H]1CN(C)S(=O)(=O)c1ccccc1F,-60,123*,-1,2,105*,109*,34,47*
COc1ccc([N+](=O)[O-])cc1NC(=O)CN(c1ccccc1Cl)S(C)(=O)=O,.,.,.,0,.,.,.,.
Cc1ccccc1-c1ccc2c(c1)O[C@H](CN(C)C(=O)Nc1ccccc1)[C@H](C)CN([C@H](C)CO)S2(=O)=O,-9,73,-4,-3,.,.,.,.
O=C(NCCNc1ccc(C(F)(F)F)cc1[N+](=O)[O-])c1cccc(Br)c1,.,.,.,0,.,.,.,.
C[C@@H]1CN([C@@H](C)CO)S(=O)(=O)c2ccc(-c3ccc(C(=O)N(C)C)cc3)cc2O[C@@H]1CN(C)Cc1ccc2c(c1)OCO2,-48,?,-1,0,90,81,26,92*
O=C(CCCOc1ccc(Cl)cc1Cl)Nc1ccccc1[N+](=O)[O-],.,.,.,0,.,.,.,.
CC(C)NC(=O)Nc1ccc2c(c1)C(=O)N([C@H](C)CO)C[C@H](C)[C@H](CN(C)C(=O)Nc1ccc(F)cc1)OCCCC[C@H](C)O2,48,96*,0,2,104*,70,-1,-13
CCCC#Cc1ccc2c(c1)O[C@@H](CN(C)C(=O)CC1CC1)[C@@H](C)CN([C@@H](C)CO)S2(=O)=O,-31,57,-1,-3,.,.,.,.
C[C@@H]1CN([C@@H](C)CO)S(=O)(=O)c2ccc(-c3ccncc3)cc2O[C@H]1CN(C)C,11,98*,-1,-7,97*,15,2,19
CN(C)C(=O)c1cccc(-c2ccc([C@@H]3[C@@H](CO)N4CCCCN(C(=O)C5CCC5)C[C@@H]34)cc2)c1,4,44,-1,.,.,.,.,.
C[C@H]1CCCCO[C@H](CN(C)Cc2ccc3c(c2)OCO3)[C@@H](C)CN([C@@H](C)CO)C(=O)c2cc(NC(=O)Nc3cccc4ccccc34)ccc2O1,-76,64,-3,2,.,.,.,.
C[C@@H]1CN([C@H](C)CO)C(=O)c2cc(/C=C/c3ccccc3)cnc2O[C@@H]1CN(C)S(=O)(=O)c1ccc(F)cc1,-35,80*,-1,0,105*,41,17,51*
Cc1ccc2nc(-c3ccc(NC(=O)CN4CCN(C(=O)C5CCCO5)CC4)cc3)sc2c1 (stereo unspecified),.,.,.,0,.,.,.,.
CCCNC(=O)[C@@H]1[C@@H](CO)[C@@H]2Cn3c(cccc3=O)[C@@H]2N1CC1CCCCC1,2,2,3,.,.,.,.,.
Cc1noc(C)c1S(=O)(=O)Nc1ccc2c(c1)C(=O)N([C@@H](C)CO)C[C@@H](C)[C@H](CN(C)C(=O)Nc1ccc(C(F)(F)F)cc1)OCCCC[C@@H](C)O2,-14,106,0,2,.,.,.,.
SMILES,Pf Dd2 growth,T cruzi growth-1,GASC1 inh,IDH1 R132H inh,T cruzi growth-2,T cruzi growth-3,NIH3T3 tox,3T3 cytotox 2
C[C@@H]1CN([C@@H](C)CO)S(=O)(=O)c2ccc(/C=C/c3ccccc3)cc2O[C@@H]1CN(C)C(=O)NC1CCCC1,-20,?,-2,1,102*,82,3,26*
COc1ccc(CN(C)C[C@H]2Oc3ccc(NS(=O)(=O)c4c(C)noc4C)cc3CC(=O)N([C@H](C)CO)C[C@@H]2C)cc1,-28,106*,1,3,83,50,2,15
Cc1ccc([N+](=O)[O-])cc1NS(=O)(=O)c1cccc(C(=O)Nc2ccccc2)c1,.,.,.,-1,.,.,.,.
COc1ccc(CCNC(=O)Nc2ccc(C(C)=O)cc2)cc1OC,.,.,.,0,.,.,.,.
CC(C)NC(=O)Nc1ccc2c(c1)C(=O)N([C@H](C)CO)C[C@@H](C)[C@@H](CN(C)C(=O)Nc1ccc(C(F)(F)F)cc1)OCCCC[C@@H](C)O2,-73,105*,15,.,104*,92,12,20
C[C@H](CO)N1C[C@H](C)[C@@H](CN(C)Cc2ccccn2)Oc2cc(-c3ccncc3)ccc2S1(=O)=O,-50,109*,2,0,99*,105*,55*,88*
COc1cccc(-c2ccc3n(c2=O)C[C@@H]2[C@@H](CO)[C@H](C(=O)N(C)C)N(CC4CC4)[C@H]32)c1,-2,104*,4,.,107*,18,12,?
CN(C)C(=O)c1cccc(-c2ccc([C@@H]3[C@H](C#N)N(C(=O)C4CCC4)[C@H]3CO)cc2)c1,17,100*,-2,.,92,1,16,15
O=S(=O)(Cc1ccccc1)N1CCCCN2[C@H](CO)[C@@H](c3ccc(-c4ccccc4)cc3)[C@@H]2C1,-24,114*,-1,.,102*,103*,?,101*
N#C[C@H]1[C@H](c2ccc(-c3cccc(F)c3)cc2)[C@@H](CO)N1S(=O)(=O)c1cccc(F)c1,-8,98*,-2,.,105*,59,41*,104*
COc1ccc(-c2ccc([C@@H]3[C@H]4CN(C(=O)c5ccc6c(c5)OCO6)CCCCN4[C@H]3CO)cc2)cc1,-46,112*,0,.,101*,82,23,104*
CCOc1ccc(Nc2ncnc3c2ncn3-c2ccc(OCC)cc2)cc1,.,.,.,0,.,.,.,.
